{"data": "Measurements gathered from unrelated publications", "target": "Mitogen-activated protein kinase 12 (MAPK12, Homo sapiens, UniProt P53778)", "One construct used (P53778 1-367)": "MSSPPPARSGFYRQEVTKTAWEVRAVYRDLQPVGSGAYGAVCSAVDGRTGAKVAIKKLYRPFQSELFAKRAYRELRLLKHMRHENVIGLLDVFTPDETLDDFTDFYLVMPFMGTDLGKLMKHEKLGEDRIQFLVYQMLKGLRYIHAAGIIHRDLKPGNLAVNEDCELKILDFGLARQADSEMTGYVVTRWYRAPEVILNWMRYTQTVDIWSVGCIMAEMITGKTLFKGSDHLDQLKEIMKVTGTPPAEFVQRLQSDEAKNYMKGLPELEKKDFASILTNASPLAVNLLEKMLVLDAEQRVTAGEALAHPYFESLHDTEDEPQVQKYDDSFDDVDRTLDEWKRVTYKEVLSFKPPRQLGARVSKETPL", "note": "Compare with care: the assays were run in different laboratories."}
{"Structure (SMILES)": "c1cnn2ncc(-c3ccnc(N4CCC45COC5)n3)c2c1", "effect on": "binding", "concentration": "1 µM", "remaining binding [%]": 65}
{"Structure (SMILES)": "C=CC(=O)N1CCC(C(=O)NCC(=O)N2CCN(c3nc(-c4cnc(N)nc4C(F)F)nc(N4CCOCC4)n3)CC2)CC1", "effect on": "binding", "technique": "competition with immobilised ligand", "concentration": "1 µM", "remaining binding [%]": 96}
{"Structure (SMILES)": "O=C(NCCCN1CCOCC1)c1ccc(Nc2ncc(Cl)c(-c3ccc(Cl)s3)n2)cc1", "effect on": "binding", "technique": "competition with immobilised ligand", "concentration": "1 µM", "remaining binding [%]": 100}
{"Structure (SMILES)": "F[C@@H]1CCN(c2nccc(-c3cnn4ncccc34)n2)C1", "effect on": "binding", "concentration": "1 µM", "remaining binding [%]": 100}
{"Structure (SMILES)": "Nc1ncc2c(n1)-c1c([nH]c3ccc(C#CC4CC4)cc13)CCCC2", "effect on": "binding", "technique": "competition with immobilised ligand", "concentration": "1 µM", "remaining binding [%]": 98}
{"Structure (SMILES)": "CNC(=O)[C@@H]1CC[C@@H](n2c(-c3ccc4cnccc4c3)nc3ccc(C(=O)NCc4cccc(C(N)=O)c4)cc32)C1", "effect on": "binding", "technique": "competition with immobilised ligand", "concentration": "1 µM", "remaining binding [%]": 100}
{"Structure (SMILES)": "CN(C)c1nccc(-c2cnn3ncccc23)n1", "effect on": "binding", "concentration": "1 µM", "remaining binding [%]": 60}
{"Structure (SMILES)": "CC1=C(C#N)C(c2ccc3c(c2)c(NC(=O)c2ccccc2C)nn3C)C(C#N)=C(C)N1", "effect on": "cell-free assay", "technique": "competition with immobilised ligand", "concentration": "1 µM", "remaining binding [%]": 68}
{"Structure (SMILES)": "COc1ccnn2ncc(-c3ccnc(N(C)C)n3)c12", "effect on": "binding", "concentration": "1 µM", "remaining binding [%]": 100}
{"Structure (SMILES)": "O=C(Nc1cnc(Oc2ccc(F)cc2)nc1)N1CCc2ncccc2[C@@H]1c1ccc(F)cc1", "effect on": "cell-free assay", "technique": "competition with immobilised ligand", "concentration": "1 µM", "remaining binding [%]": 96}
{"Structure (SMILES)": "O=C(Nc1c[nH]nc1C(=O)NC1CCNCC1)c1cc(F)cc(F)c1", "effect on": "binding", "technique": "competition with immobilised ligand", "concentration": "1 µM", "remaining binding [%]": 100}
{"Structure (SMILES)": "C[C@H]1CCN(c2nccc(-c3cnn4ncccc34)n2)C1", "effect on": "binding", "concentration": "1 µM", "remaining binding [%]": 37}
{"Structure (SMILES)": "COc1ccc2cc(OCC3(C(=O)O)CN(C(=O)c4ccc(F)cc4)C3)ccc2c1", "effect on": "cell-free assay", "technique": "competition with immobilised ligand", "concentration": "1 µM", "remaining binding [%]": 100}
{"Structure (SMILES)": "O=C(NCCCN1CCOCC1)c1ccc(Nc2nccc(-c3cc4ccccc4s3)n2)cc1", "effect on": "binding", "technique": "competition with immobilised ligand", "concentration": "1 µM", "remaining binding [%]": 100}
{"Structure (SMILES)": "CCN1CCN(Cc2ccc(C(=O)Nc3ccc(C)c(Oc4ccc5c(c4)CC(=O)N5)c3)cc2C(F)(F)F)CC1", "effect on": "binding", "technique": "competition with immobilised ligand", "concentration": "1 µM", "remaining binding [%]": 100}
{"Structure (SMILES)": "CNC(=O)Nc1ccc2c(c1)[C@@]1(CC2)OC(=O)N(CC(=O)N(Cc2ccc(F)cc2)[C@@H](C)C(F)(F)F)C1=O", "effect on": "cell-free assay", "technique": "competition with immobilised ligand", "concentration": "1 µM", "remaining binding [%]": 96}
{"Structure (SMILES)": "CN(c1nccc(-c2cnn3ncccc23)n1)C1CC1", "effect on": "binding", "concentration": "1 µM", "remaining binding [%]": 100}
{"Structure (SMILES)": "Cn1cc(Cl)c2c(Oc3c(F)cc(Nc4cc(Cl)nc(N)n4)cc3F)ccnc21", "effect on": "cell-free assay", "technique": "competition with immobilised ligand", "concentration": "0.1 µM", "remaining binding [%]": 100}
{"Structure (SMILES)": "COc1cnc(Nc2cccc(S(N)(=O)=O)c2)nc1N1CCN(c2ccccc2)CC1", "effect on": "binding", "technique": "competition with immobilised ligand", "concentration": "1 µM", "remaining binding [%]": 91}
{"Structure (SMILES)": "Cc1cc(NC(=O)c2cccc(S(F)(F)(F)(F)F)c2)cc(-n2ccn3nc(-c4cccnc4)cc23)c1", "effect on": "cell-free assay", "technique": "competition with immobilised ligand", "concentration": "1 µM", "remaining binding [%]": 41.7}
{"Structure (SMILES)": "Cc1cnc(Nc2ccc(C(=O)N3CCC(N4CCCC4)CC3)cc2)nc1-c1cc2ccccc2s1", "effect on": "binding", "technique": "competition with immobilised ligand", "concentration": "1 µM", "remaining binding [%]": 81}
